In ChEMBL document CHEMBL4052637, “Discovery and Characterization of R/S-N-3-Cyanophenyl-N'-(6-tert-butoxycarbonylamino-3,4-dihydro-2,2-dimethyl-2H-1-benzopyran-4-yl)urea, a New Histone Deacetylase Class III Inhibitor Exerting Antiproliferative Activity against Cancer Cell Lines” (J Med Chem, 2017):

How the values were obtained:
[1] = Antiproliferative activity against human U373 cells after 72 hrs by MTT assay; assay type: functional, cell-based, U-373MG ATCC; conditions: U373 MG
In short: (§1)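 MTT assay: cells in RPMI 1640 with 10% heat-inactivated FCS at 37 °C and 5% CO2 were seeded 24 h before treatment. They were exposed 72 h to compound at 0.01–100 μM, with DMSO as solvent.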

T98G = assay: Antiproliferative activity against human T98G cells after 72 hrs by MTT assay; assay type: functional, cell-based; in short: as §1
Hs 683 = assay: Antiproliferative activity against human Hs683 cells after 72 hrs by MTT assay; assay type: functional, cell-based; conditions: Hs 683, 72 h; in short: as §1

SMILES	IC50 [1] [µM]	IC50 (T98G) [µM]	IC50 (Hs 683) [µM]
CC(C)(C)OC(=O)Nc1ccc2c(c1)C(NC(=O)Nc1cccc(Br)c1)CC(C)(C)O2 (racemic)	22	26	18
CC(C)(C)OC(=O)Nc1ccc2c(c1)C(NC(=O)Nc1ccccc1C(F)(F)F)CC(C)(C)O2 (racemic)	> 100	–	–
CC1(C)CC(NC(=O)Nc2cccc(C#N)c2)c2cc(N)ccc2O1 (racemic)	> 100	> 100	> 100
CC(C)(C)OC(=O)Nc1ccc2c(c1)C(NC(=O)Nc1cccc(CN)c1)CC(C)(C)O2 (racemic)	> 100	> 100	95
CC(C)(C)OC(=O)Nc1ccc2c(c1)C(NC(=O)Nc1ccccc1C#N)CC(C)(C)O2 (racemic)	45	67	54
CC1(C)CC(NC(=O)Nc2cccc(C#N)c2)c2cc(NC=O)ccc2O1 (racemic)	> 100	> 100	> 100
CC1(C)CC(NC(=O)Nc2cccc(C#N)c2)c2ccccc2O1 (racemic)	38	32	31
CC(C)(C)OC(=O)Nc1ccc2c(c1)C(NC(=O)Nc1ccc(Cl)cc1)CC(C)(C)O2 (stereo not drawn)	22	26	26
CC(C)(C)OC(=O)Nc1ccc2c(c1)C(NC(=O)Nc1ccccc1Cl)CC(C)(C)O2 (racemic)	59	88	34
COc1cccc(NC(=O)NC2CC(C)(C)Oc3ccc(NC(=O)OC(C)(C)C)cc32)c1 (racemic)	30	> 100	37
COc1ccc(NC(=O)NC2CC(C)(C)Oc3ccc(NC(=O)OC(C)(C)C)cc32)cc1 (racemic)	33	49	62
COc1ccccc1NC(=O)NC1CC(C)(C)Oc2ccc(NC(=O)OC(C)(C)C)cc21 (racemic)	30	39	59
CC(C)(C)OC(=O)Nc1ccc2c(c1)C(NC(=O)Nc1cccc(N)c1)CC(C)(C)O2 (racemic)	97	> 100	91
CC(C)(C)OC(=O)Nc1ccc2c(c1)C(NC(=O)Nc1ccc([N+](=O)[O-])cc1)CC(C)(C)O2 (racemic)	24	26	20
CC(C)(C)OC(=O)Nc1ccc2c(c1)C(NC(=O)Nc1cccc(F)c1)CC(C)(C)O2 (racemic)	20	26	19
